Assay outcomes: PubChem, Broad Institute
Rows were chosen to be rich in hits. Some 3.4% of all compounds tested hit in one or more screens of this group.
MLL AF4-AF9 inh – inhibitors of AF4 peptide binding to AF9, primary screen, biochemical, AlphaScreen, biotin-AF4 peptide, FLAG-AF9, single point | Protein AF-9 (Homo sapiens), P42568 | inhibition, % at 10 µM | 350,000 tested, 0.47% active | AID 651704, 2012;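 active means every replicate reaching a set inhibition limit, whatever the replicate mean, cut at about 25% in these data; inconclusive means mean inhibition reaches that limit but some replicates miss it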
S100A4 MyoIIA – inhibitors of S100A4-myosin IIA peptide binding, primary screen, biochemical, fluorescence polarization, TAMRA-MyoIIA peptide | 360,000 tested, 0.14% active | inhibition, % at 10.7 µM | Protein S100-A4 (Homo sapiens), P26447;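 active means mean inhibition of at least 70% across replicates, with every replicate also reaching that level; inconclusive means mean inhibition reaches 70% but some replicates fall short; inactive means mean inhibition below 70%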
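Test system: S100A4 monomer protein. Medium: HEPES buffer with Ca2+, pH 7.2. Reagent: fluorescent myosin IIA peptide, 5 nM. Compound dosing: single-point compound testing. Timing: 5 min between mix addition and reading. Benchmarks: DMSO neutral and TFP positive wells.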
ERAP1 inh – human ERAP1 aminopeptidase inhibitors, primary screen, biochemical, single point, plate reader; Endoplasmic reticulum aminopeptidase 1 (Homo sapiens), Q9NZ08; recombinant ERAP1, Leu-AMC fluorescence, 60 min; inhibition, % at 10.7 µM; 340,000 tested, 0.15% active;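 active means mean replicate inhibition of at least 30%, or all replicates individually reaching that 30% level; inactive means mean below 30% and not every replicate reaching it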
Target sequence (Q9NZ08 whole entry, looked up): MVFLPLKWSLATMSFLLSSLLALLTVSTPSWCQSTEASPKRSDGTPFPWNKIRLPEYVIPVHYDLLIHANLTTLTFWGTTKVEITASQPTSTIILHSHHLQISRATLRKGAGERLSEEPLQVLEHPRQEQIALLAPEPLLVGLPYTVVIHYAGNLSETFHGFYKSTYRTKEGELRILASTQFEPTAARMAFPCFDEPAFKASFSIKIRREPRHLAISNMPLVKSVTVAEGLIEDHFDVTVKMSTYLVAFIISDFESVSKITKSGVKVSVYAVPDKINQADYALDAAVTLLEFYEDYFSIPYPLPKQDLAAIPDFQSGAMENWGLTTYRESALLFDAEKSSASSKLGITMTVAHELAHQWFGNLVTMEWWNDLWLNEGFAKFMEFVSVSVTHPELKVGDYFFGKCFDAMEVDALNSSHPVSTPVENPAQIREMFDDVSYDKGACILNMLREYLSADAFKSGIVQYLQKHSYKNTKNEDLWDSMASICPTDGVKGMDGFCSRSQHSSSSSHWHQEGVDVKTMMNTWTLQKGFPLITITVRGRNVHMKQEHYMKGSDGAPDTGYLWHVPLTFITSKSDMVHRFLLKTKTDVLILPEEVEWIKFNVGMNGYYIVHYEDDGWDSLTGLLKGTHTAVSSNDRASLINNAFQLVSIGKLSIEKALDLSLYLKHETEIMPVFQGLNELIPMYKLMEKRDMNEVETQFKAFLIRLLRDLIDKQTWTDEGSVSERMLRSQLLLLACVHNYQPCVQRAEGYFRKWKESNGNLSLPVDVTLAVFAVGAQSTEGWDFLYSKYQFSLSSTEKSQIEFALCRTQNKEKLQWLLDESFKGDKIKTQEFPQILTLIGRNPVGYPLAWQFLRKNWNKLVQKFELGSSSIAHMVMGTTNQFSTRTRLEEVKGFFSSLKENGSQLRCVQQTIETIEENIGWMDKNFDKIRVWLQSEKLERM
SIRT5 inh – SIRT5 desuccinylase inhibitors, primary screen, biochemical, fluorescence imaging, single point, set 5; NAD-dependent protein deacylase sirtuin-5, mitochondrial (Homo sapiens), Q9NXA8; Purified SirT5, succinyl-peptide AMC, trypsin-coupled fluorescence; inhibition, % at 15 µM; 330,000 tested, 1.1% active; AID 652115, 2013; in the data active means inhibition above about 15%; inconclusive means no clear call, values can overlap the other calls
E-sel inducer – E-selectin induction in HUVECs, primary screen, imaging, HUVEC, immunofluorescence imaging, single point; P16581; normalized: neutral wells 0, TNF-alpha wells 100; activation, % at 7.58 µM; 260,000 tested, 0.37% active; AID 686992, 2013;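 active means mean E-selectin-positive cell signal at least 10% of the positive control, reached in at least 60% of replicates, without over 20% cell loss; inconclusive means no rule given, readout overlaps actives, possibly toxicity-flagged; inactive means the rest, including those meeting only one limit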
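Test system – human umbilical vein endothelial cells (HUVEC), E-selectin induction · Input – 3,000 HUVEC seeded per well · Buffer or medium – EGM-2, gelatin · Compound dosing – single-point compound dose · Detection – immunofluorescence imaging · Measure – percent E-selectin-positive cells · Controls – TNF-alpha high, DMSO low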
Ecoli rRNA inh – reduced GFP signal of wild-type E. coli, primary screen, bacterial rRNA inhibitor project, GFP/RFP fluorescence, OD600, single point | E. coli WT GFP vs humanized-ribosome RFP mutants, 24 h; stronger effect = lower value; DMSO median 0, no signal -100 | GFP signal change (wild-type ribosome), % (no concentration beside the values) | 350,000 tested, 1.6% active;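 active means significant combined selectivity score with lowered wild-type GFP, culture density cut under 30%, mutant RFP and density less affected; inactive means any of these conditions unmet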
A number is an active result; i = inactive; ? = inconclusive; nt = no result given; ! = not confirmed by another sample.

SMILES	MLL AF4-AF9 inh	S100A4 MyoIIA	ERAP1 inh	SIRT5 inh	E-sel inducer	Ecoli rRNA inh
CCCNC(=O)N1CCC2(CC1)CN(C(=O)NC1CCCC1)[C@@H](CO)c1[nH]c3cc(OC)ccc3c12	i	i	i	i	i	i
O=[N+]([O-])c1cccc(-c2csc(Nc3ccccc3)n2)c1	i	i	i	i	i	i
CC1=C(C(=O)OCc2ccccc2)C(c2cccnc2)c2c(n(C)c(=O)n(C)c2=O)N1 (centres undefined)	i	i	i	i	i	-17!
COc1ccc(C(C)=O)cc1CSc1nnc(Nc2c(C)cccc2C)s1	i	i	i	21	nt	i
NC(=O)NOCc1ccccc1	i	i	i	i	nt	i
CC(C)CC#Cc1ccc([C@@H]2[C@@H](CO)N3CCCCN(S(=O)(=O)Cc4ccccc4)C[C@@H]23)cc1	i	i	i	i	i	i
COc1ccccc1NC(=O)COc1ccc2ccccc2c1	i	i	i	i	i	-31.4
COc1cc(CN2CC3(CCN(S(=O)(=O)c4cccc(F)c4)CC3)c3c([nH]c4cc(OC)ccc34)[C@@H]2CO)cc(OC)c1	i	i	i	i	i	i
CCC(=O)N[C@@H]1CC[C@@H](CCNC(=O)Nc2ccc(F)cc2)O[C@H]1CO	i	i	i	i	i	i
Brc1ccc(CSc2nnc(-c3ccco3)o2)cc1	i	i	i	i	nt	-22.0
CCCN1C[C@H](C)[C@@H](OC)CN(C)C(=O)c2cc(NC(=O)CC)ccc2OC[C@H]1C	nt	nt	nt	nt	i	i
CCOC(=O)N1CCN(c2nc3ccccc3n3cnnc23)CC1	i	i	nt	i	i	-17.3
Cc1ccc(NS(=O)(=O)c2cccc(C(=O)NCCCn3ccnc3)c2)cc1	i	i	i	i	i	i
O=C(N/C(=C\c1ccco1)C(=O)N1CCCCC1)c1ccc([N+](=O)[O-])cc1	i	i	i	17	nt	i
CNC(=O)C[C@H]1CC[C@H]2[C@@H](COc3ccc(NC(=O)c4ccccc4OC)cc3C(=O)N2C)O1	i	i	i	i	i	i
O=C(Nc1ccc(F)cc1)N1C[C@@H]2[C@H](c3ccccc31)[C@H](CO)N2C(=O)c1ccccc1	i	i	i	i	i	i
C[C@H](CO)N1C[C@H](C)[C@H](CN(C)Cc2ccc(-c3ccccc3)cc2)Oc2ccc(N(C)C)cc2CC1=O	29.5	i	i	i	i	i
COc1ccc(S(=O)(=O)N(C)C[C@H]2OCc3ccccc3-c3c(n(C)c4ccccc34)C(=O)N([C@H](C)CO)C[C@@H]2C)cc1	i	i	i	i	i	i
CCOc1cc(C(=O)OCc2cccc(OC)c2OC)ccc1OCC(=O)N1CCOCC1	i	i	i	15.8	nt	i
CCCNC(=O)C[C@@H]1CC[C@@H]2[C@H](COc3ccc(NC(=O)C4CCCC4)cc3C(=O)N2C)O1	i	i	i	i	i	i
CC(C)(C)/C(COc1ccccc1[N+](=O)[O-])=N/O	i	i	i	i	nt	-17.0
COc1ccc2c3c(n(C)c2c1)[C@H](CO)N(C(=O)C1CC1)CC31CCN(Cc2cccc(F)c2)CC1	26	i	i	i	i	i
Cc1cccc(CN(C)C[C@@H]2OCc3cnnn3CCCC(=O)N([C@H](C)CO)C[C@@H]2C)c1	i	i	i	15	i	i
O=C(NCCO)Nc1ccc(Cl)cc1	i	i	nt	19	i	i
Cc1cccc(OCC(=O)Nc2ccncc2)c1C	i	i	i	15.3	nt	i
SMILES	MLL AF4-AF9 inh	S100A4 MyoIIA	ERAP1 inh	SIRT5 inh	E-sel inducer	Ecoli rRNA inh
CCc1cccc(C)c1NC(=S)NCCc1c(C)[nH]c2ccc(C)cc12	44.3	i	i	i	i	i
CN(C)CC(=O)Nc1ccc2c(c1)C(=O)N(C)[C@H]1CC[C@H](CC(=O)Nc3ccc(F)cc3)O[C@@H]1CO2	nt	nt	nt	nt	nt	i
O=C(C[C@@H]1CC[C@@H](NC(=O)c2ccncc2)[C@@H](CO)O1)Nc1ccc(-c2ccccc2)cc1	i	i	i	i	i	i
CCCNC(=O)N(C)C[C@@H]1Oc2ncc(C3=CCCCC3)cc2C(=O)N([C@H](C)CO)C[C@@H]1C	i	i	i	i	i	i
COc1cccc(CNc2ccc([N+](=O)[O-])cc2Cl)c1O	i	i	i	i	nt	-50
O=S1c2ccccc2Nc2ccccc21	i	i	i	25	i	i
C[C@@H]1CCCCO[C@@H](CN(C)C(=O)Nc2cccc3ccccc23)[C@H](C)CN([C@@H](C)CO)C(=O)c2cc(NC(=O)C3CCCCC3)ccc2O1	i	116.7	i	i	i	i
O=C(CN1CC(c2ccccc2)CC1=O)N/N=C/c1cc(Br)ccc1O (centres undefined)	i	i	i	20	i	i
CCOc1ccc(-c2c(=O)n(O)c3ccccc3[n+]2[O-])cc1	i	i	i	i	i	-20
CCC(CC)C(=O)c1c[nH]c(C(=O)NCc2cccnc2)c1	i	i	i	i	i	i
Cc1noc(C)c1S(=O)(=O)N(C)C[C@H]1OCCCC[C@H](C)Oc2ccc(NC(=O)Nc3cccc4ccccc34)cc2C(=O)N([C@H](C)CO)C[C@@H]1C	i	i	i	i	i	i
COc1ccc(NC(=O)Nc2ccc3c(c2)C(=O)N([C@@H](C)CO)C[C@H](C)[C@H](CN(C)C(=O)c2ccccc2)OCCCC[C@@H](C)O3)cc1	i	i	i	i	i	i
COc1ccccc1CN(C)C[C@@H]1OCc2cn(nn2)CCCC(=O)N([C@H](C)CO)C[C@@H]1C	i	i	i	i	i	i
O=S(=O)(c1ccc(F)cc1)N1CCCCN2[C@H](CO)[C@@H](c3ccc(C#CC4CCCC4)cc3)[C@@H]2C1	i	i	i	17.6	nt	nt
COc1ccc(S(=O)(=O)N(C)C[C@@H]2OCCCC[C@@H](C)Oc3ccc(NS(=O)(=O)c4ccc(Cl)cc4)cc3C(=O)N([C@H](C)CO)C[C@@H]2C)cc1	i	i	i	16.4	i	i
O=C(N/N=C/c1c[nH]c2ccccc12)c1ccc2c(c1)OCCO2	i	i	i	i	i	i
O=C(Cc1ccc(F)cc1)Nc1nccs1	i	i	i	i	nt	i
